The campaign covered roughly 65,000 compounds. About 1,200 (1.8%) were called active.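 The calls were made as follows: active = activation above the mean activation of all tested compounds plus 3 SD (cut at about 50% in these data); inactive = the rest.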 The full list was thinned out, with actives kept by preference.
biological target: Steroidogenic factor 1 (Homo sapiens) (UniProt Q13285); test: activators of human SF-1, primary screen, cell-based, CHO-K1, Gal4-SF-1 LBD, luciferase luminescence (AID 522); settings: CHO-K1 Gal4-SF-1 LBD luciferase reporter; at 10 µM; active compounds read high; % increase over DMSO SF-1-specific signal
Sequence (Q13285 whole entry, looked up, the tested form may be a part): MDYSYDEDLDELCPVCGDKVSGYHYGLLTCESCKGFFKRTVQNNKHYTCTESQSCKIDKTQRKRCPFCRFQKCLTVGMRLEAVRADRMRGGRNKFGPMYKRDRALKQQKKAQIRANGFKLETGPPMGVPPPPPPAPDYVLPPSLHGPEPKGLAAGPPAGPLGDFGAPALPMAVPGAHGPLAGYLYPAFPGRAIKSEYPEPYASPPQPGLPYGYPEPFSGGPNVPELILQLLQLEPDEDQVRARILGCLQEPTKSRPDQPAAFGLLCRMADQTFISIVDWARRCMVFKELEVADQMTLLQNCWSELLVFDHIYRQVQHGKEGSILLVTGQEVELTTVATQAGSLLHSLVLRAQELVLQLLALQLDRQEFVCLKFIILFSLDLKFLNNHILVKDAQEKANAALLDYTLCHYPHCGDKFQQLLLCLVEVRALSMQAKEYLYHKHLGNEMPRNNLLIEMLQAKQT
Outline: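 Compound – one dose, 10 µM compound, 1% DMSO · Test system – transient Gal4-SF-1 LBD reporter, CHO-K1 · Input – 4,000 cells in each well · Read-out basis – percent activation relative to DMSO median and mock-transfected background · Replicates – single measurement per compound · Technique – steady-glow luciferase luminescence, read after 15 min reagent incubation · Timing – 20 h compound treatment, 37 °C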

activation, inactive:
O=C(CN1C(=O)NC2(CCCCC2)C1=O)NCCC1=CCCCC1 2.8%
O=C(CN1CCN(C(=O)c2ccco2)CC1)Nc1ccc(Cl)c(C(F)(F)F)c1 11.1%
Cc1ccnc(NC(=O)c2ccc(NC(=O)c3ccco3)cc2)c1 46.9%
Cn1c(=NC(=O)C2CC2)sc2cc(F)cc(F)c21 -2%
O=C(Cn1nnc(-c2ccccc2)n1)NCc1ccccc1 8.3%
COC(=O)Cc1cc(=O)n(-c2nc3ccccc3s2)[nH]1 -3%
COc1ccccc1N=C1SC(C)CN1C(=O)C1CCC1 (configuration not stated) 1.8%
CCOC(=O)c1cc(-c2nnc(-c3cc(OC)c(OC)c(OC)c3)o2)c(C)nc1C -11%
Cc1cccc(C)c1NC(=O)N1CC=C(n2c(=O)[nH]c3ccccc32)CC1 -7.6%
CCN(CC(=O)Nc1ccc2c(c1)OCCO2)Cc1cc(=O)oc2cc(C)c(C)cc12 -19.6%
CCCCCNC(=O)Cc1ccc(OC)cc1 -9.8%
Cc1ccc(S(=O)(=O)N2CCC(N3CCCCCC3)CC2)cc1 10.8%
CCN(CCCCOC(=O)c1ccc(OC)c(OC)c1)C(C)Cc1ccc(OC)cc1 (configuration not stated) -10.3%
COc1ccc(-c2cc(C(F)(F)F)n3nc(C(=O)N4CCOCC4)c(Cl)c3n2)cc1 -9.4%
C=C(C)Cn1c(SCC(=O)NCc2ccco2)nc2sc3c(c2c1=O)CCC3 -1.8%
CCOC(=O)C1CCCCN1Cc1ccc(OC)c(OC)c1OC (configuration not stated) -21.3%
CCc1nc(N2CCN(c3nc(C)cc(C)n3)CC2)c2oc3ccccc3c2n1 12%
COC(=O)[C@H](C(C)C)n1c(C)c(C(C)=O)c(C(C)=O)c1C 5.7%
CSC1=NCCN1C(=O)c1ccc(S(=O)(=O)N2CCOCC2)cc1 -27.8%
O=C(CSc1nnc(-c2ccc(NS(=O)(=O)c3ccccc3)cc2)o1)NCC1CCCO1 (configuration not stated) -0.8%
Cc1ccc(C)c2[nH]c(=O)c(CCNC(=O)CC(C)C)cc12 -11.8%
CCOC(=O)CSc1nnc(CNC(=O)c2ccco2)n1-c1ccc(F)cc1 3.4%
CCN(CC)C(=O)CCC(=O)Nc1ccc(C(=O)OC)cc1 -4.8%
CN(Cc1ccccc1)C(=O)CCNC(=O)Cn1cnc2ccccc2c1=O -16%
CCN(CC)S(=O)(=O)c1cc(C(=O)Nc2ccccn2)ccc1C 49.3%
Cc1ccc(F)cc1NC(=O)Cc1nn(C)c(=O)c2ccccc12 -42.9%
Cc1ccc(N2C(=O)c3ccccc3C2(O)c2ncc[nH]2)cc1 (configuration not stated) 6.2%
O=C(CCc1ccccc1)Nc1cccc(-c2nnc(-c3ccco3)o2)c1 27.9%
CCOC(=O)c1sc(=S)n2c1[nH]c(=O)c1ccc(C(=O)OC)cc12 -7.4%
COc1ccc(N2C(=O)c3cccc4cccc(c34)C2=O)nn1 0.5%
CCOC(=O)c1cccc(NC(=O)CN(c2ccc(C)cc2)S(=O)(=O)c2c(C)noc2C)c1 -5.1%
CCc1ccccc1NC1c2ccccc2C(=O)N1c1cccnc1 (configuration not stated) -5.1%
Cc1ccc(C(=O)CSc2nc3ccccc3c(=O)n2N)o1 32.8%
CCc1ccc(N2CC(C(=O)NC3=NCCS3)CC2=O)cc1 (configuration not stated) -7.9%
COc1ccc(CC(=O)Nc2ccc(-c3nnc(-c4ccc(C)cc4)o3)cc2)cc1 -47.6%
CCN(C(=O)CSc1ncn[nH]1)c1cccc2ccccc12 16.4%
Cc1nnc(Sc2nc3c(c(=O)[nH]c(=O)n3C)n2Cc2ccccc2)s1 -15%
O=C(Nc1ccc(Cl)cn1)Nc1cccs1 47.6%
CCOC(=O)c1cnc(SCC(=O)NCc2ccco2)nc1N 19.1%
CCOC(=O)c1cn(CC(=O)Nc2ccc(C(C)C)cc2)nn1 3.2%
Cc1occc1C(=O)Nc1nnc(-c2ccncc2)s1 20.4%
Cc1ccc(C(=O)NC2CC(C)(C)NC(C)(C)C2)c(C)c1 4.3%
COc1ccc(NS(=O)(=O)c2ccc(NC(=O)C(C)(C(F)(F)F)C(F)(F)F)cc2)nn1 -13.6%
COc1ccccc1NC(=O)CSc1nnc(-c2ccoc2C)n1CCc1ccccc1 -3.3%
COc1cccc(N2CCN(C3CC(=O)N(c4ccc(Cl)cc4)C3=O)CC2)c1 (configuration not stated) -14.7%
CCOc1ccccc1NC(=O)Nc1cc(OC)ccc1OC -10%
CCCCCOC(=O)NCCOC(=O)Nc1ccc(C(=O)OCC)cc1 -12.6%
Cc1ccc(Cn2ccc(NC(=O)C3C4CCC(C4)C3C(=O)O)n2)cc1 (configuration not stated) 3.1%
CC(Sc1sc(=S)sc1SC(C)C(=O)O)C(=O)O (configuration not stated) -6.9%
CCOC(=O)C1CCN(Cc2coc3ccc(Cl)cc3c2=O)CC1 -25.8%
CCc1ccccc1N(CC(=O)NCCSCc1ccco1)S(C)(=O)=O 4.6%
Cc1nc2nc(SCC(=O)NCc3ccco3)nn2c(C)c1Cc1ccccc1 5.7%
O=C(Nc1ccc(-c2nnc(-c3ccccc3)o2)cc1)c1ccc(Br)o1 10.9%
COc1ccc(C(=O)Nc2ccc(S(=O)(=O)Nc3onc(C)c3C)cc2)cc1OC -3.3%
COc1cc(C2C(C#N)=C(C)NC3=C2C(=O)CC(C)(C)C3)ccc1O (configuration not stated) 1.5%
CC(C)Cc1cc(C(=O)Nc2cc(Br)ccc2O)no1 11.7%
COc1ccc(-n2nnnc2SCC(=O)c2ccc(OC)c(OC)c2)cc1 -4.4%
CCOC(=O)CSc1nnc(CNc2nc(-c3ccccc3)cs2)n1C 11.1%
N#Cc1nc(COc2ccc(-c3ccccc3)cc2)oc1NCc1cccnc1 -9.1%
CC(C)C[C@H](NC(=O)Nc1cccc(C(F)(F)F)c1)C(=O)O -1.1%
COc1ccc(CNC(=O)C2CCN(S(=O)(=O)N3CCOCC3)CC2)cc1 18.7%
COc1ccc(NC(=O)c2c(C)oc3c2CCCC3)cc1 26.5%
CCOC(=O)N1CCN(C(=O)C2CC(c3ccc(F)cc3)=NO2)CC1 (configuration not stated) -7.2%
O=C(NCc1ccccc1)C1C(=O)N(Cc2ccccc2)C(=O)C1C1(O)CCCC1 (configuration not stated) -4.5%
Cc1cccc(-n2ncc3c(N4CCc5ccccc54)ncnc32)c1 33.4%
COc1cc(N=Cc2c(O)[nH]c3ccccc23)cc(OC)c1OC -0.5%
CC(=O)Oc1ccc(C)cc1N1C(=O)c2ccc(C(=O)O)cc2C1=O -0.3%
CCCOc1cccc(C(=O)Nc2nnn(CCC)n2)c1 26.3%
O=S(=O)(c1cccc(-c2nnc(SC(F)F)n2-c2ccccc2)c1)N1CCCCC1 4.3%
CCC(Oc1ccccc1)C(=O)NCc1cccnc1 (configuration not stated) -4.9%
NC(=O)COc1ccc2c3c(c(=O)oc2c1)CCCCC3 -7.8%
O=C(c1cccnc1NCc1ccccc1)N1CCOCC1 -2.1%
Cc1ccccc1OCCC(=O)Nc1c(C)n(C)n(-c2ccccc2)c1=O 13.7%
COc1ccc(OC)c(N=Cc2c(O)[nH]c3ccccc23)c1 0.1%
CCOc1nc(-c2ccc(OC)cc2)ccc1-c1noc(-c2cc(OC)c(OC)c(OC)c2)n1 -8.3%
Cc1c(C(=O)CN2CCOCC2)[nH]c2ccccc12 8.5%
CCCn1c(O)c(CN2CCCC(C)C2)c(C)c(C#N)c1=O (configuration not stated) -4.9%
O=C(NCCCN1CCOCC1)c1cc(-c2ccc(Cl)cc2)on1 -2.4%
CCOc1cc(C(=O)Nc2ncccn2)cc(OCC)c1OCC -1.3%
Clc1ccc(Cc2nn3c(-c4ccncc4)nnc3s2)cc1 15.3%

activation, active:
O=C(NC1=NCCS1)c1ccc(Cl)s1 66.2%
COc1ccccc1-c1cc(C(=O)N2CCCCC2)no1 82.1%
CC(C)(C)NC(=O)Cn1nnc(-c2ccccc2Cl)n1 50%
O=C(Nn1cnc2ccccc2c1=O)c1ccc(F)cc1Cl 64.7%
COC(=O)c1sc(NC(=O)c2csc3c2CCCC3)nc1C 50.9%
N#CC(=C1SC=CS1)c1nc(-c2ccccc2)cs1 80.9%
COc1ccc2nc(NC(=O)c3ccc(Br)s3)sc2c1 72.8%
O=C(Nc1ccc(-c2nnc(-c3ccccc3)o2)cc1)C1CCCO1 (configuration not stated) 65.9%
COC(=O)c1ccc(NCC(=O)c2ccccc2)cc1 68.7%
COc1ccc(-c2noc(-c3cccc(OC)c3OC)n2)cc1OC 100%
Cc1cccc(NC(=O)c2ccc3ccccc3n2)n1 98.6%
C=C(C)CSc1nc(N)c2c3c(sc2n1)CCC3 51.5%
COc1ccc(NC(=O)Nc2cccc3cccnc23)cc1 65.5%
Cn1nnc2cc(C(=O)NCCC3=CCCCC3)ccc21 49.9%
CCc1nnc(NC(=O)c2cccs2)s1 50%
CC(C)C(=O)Nc1cccc(C(=O)Nc2ccc3c(c2)OCO3)c1 55%
COc1ccc2c(c1)CCc1c(C(=O)N3CCCC3)noc1-2 55.3%
Nc1ccc(-c2nnc(-c3ccc(-c4ccccc4)cc3)o2)cc1 55.2%
CN(C(=O)c1ccccn1)c1nnc(-c2ccccn2)s1 56.6%
COc1ccc(OCc2ccc(-c3nc4ccccc4c(=O)n3N)o2)cc1 59%
CC(C)COC(=O)c1ccc(NC(=O)C2C3C=CC(C3)C2C(=O)O)cc1 (configuration not stated) 63.7%
Clc1cccc(Cl)c1Cn1nnc(-c2cccs2)n1 50.8%

Source: PubChem BioAssay AID522 (The Scripps Research Institute Molecular Screening Center, 2006)
